Screens (PubChem)
OX1R antag-1 – OX1R (human) antagonism. O43613. OX1R-expressing cells, FRET antagonist read-out. inhibition, % at 6.6 µM. 330,000 compounds, 1.8% hits. AID 485270; in the data active = inhibition mostly above about 38%, no sharp cut-off; inactive = mostly below about 40%
GalR3 antag – blocks the human galanin receptor 3; AID 651719; HEK293 GalR3-CNG cAMP membrane potential fluorescence; galR3 body fused to GalR1 C-terminus; 360,000 compounds, 0.44% hits; O60755; inhibition, % at 3 µM;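 active = inhibition above the screen-wide average plus 3 SD, cut at about 13% in these data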;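 note: forskolin and galanin both at EC90 stimulate the cells; cAMP rise reported by CNG channel membrane potential dye signal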
Target sequence (O60755 1-299 limits assumed): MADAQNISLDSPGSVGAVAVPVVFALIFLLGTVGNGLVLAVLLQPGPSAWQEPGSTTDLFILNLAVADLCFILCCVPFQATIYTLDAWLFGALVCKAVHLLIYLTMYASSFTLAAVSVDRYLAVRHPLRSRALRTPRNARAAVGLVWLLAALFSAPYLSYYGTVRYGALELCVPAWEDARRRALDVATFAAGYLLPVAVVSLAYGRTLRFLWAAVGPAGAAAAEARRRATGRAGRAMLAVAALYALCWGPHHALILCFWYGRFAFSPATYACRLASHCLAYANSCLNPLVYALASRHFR
OX1R antag-2 – antagonists of human orexin 1 receptor; 330,000 compounds, 0.43% hits; CHO/OX1R cells, Fluo-8 calcium fluorescence, orexin A; inhibition, % at 5 µM; AID 434989;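 active = inhibition above its plate's threshold, mean inhibition of all tested compounds on the plate plus 3 SD, cut at about 37% in these data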
CHO parental Ca – counter-screen: ATP calcium response change in parental CHO cells; 330,000 compounds, 0.63% hits; AID 463079; inhibition, % at 5.6 µM; parental CHO-K1, ATP-induced calcium, Fluo-8 fluorescence;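 active = inhibition above that plate's mean sample inhibition plus 3 SD, cut at about 26% in these data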
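Assay system: untransfected parental CHO cell line. Also added: ATP agonist challenge. Dosing: one dose, 5.6 µM nominal. Measured by: Fluo-8 fluorescence. Read-out: % inhibition. Benchmarks: ATP wells versus no-ATP DMSO wells. Repeats: no replicates.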
GPR7 antag – antagonists of human GPR7 (neuropeptides B/W receptor 1) | GPR7-expressing cells, fluorescence antagonist assay | 290,000 compounds, 1.1% hits | inhibition, % at 4.4 µM | AID 1861 | P48145; in the data active = inhibition above about 16%, passing the limit was not always enough;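 note: cells stimulated with the agonist NPW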
Hits are given with their value; . = inactive; / = no result given. Rows were chosen to be rich in hits. Some 3.1% of all compounds tested hit in one or more screens of this group.

SMILES | OX1R antag-1 | GalR3 antag | OX1R antag-2 | CHO parental Ca | GPR7 antag
O=[N+]([O-])c1c(NCCO)cc(N2CCN(Cc3ccc4c(c3)OCO4)CC2)c2nonc12 | . | . | . | . | .
O=C(Nc1ccc(Cl)cc1)NC1CCCCC1Cc1ccco1 (stereo not given) | 46.5 | . | . | . | .
N#CC1(NC(=O)CN2C(=O)c3ccc([N+](=O)[O-])cc3C2=O)CCCCC1 | 53 | . | . | . | /
CCN(CC)CC(C)(C)C(=O)/C=C/c1ccc(/C=C/C(=O)C(C)(C)CN(CC)CC)cc1 | / | 36 | / | / | /
CCOc1ccccc1CNc1ncnc2ccc(-c3c(C)noc3C)cc12 | 33 | . | . | . | /
O=C(CN1C(=O)c2ccc([N+](=O)[O-])cc2C1=O)NCc1ccc(C(=O)O)cc1 | 62 | . | . | . | .
O=S(=O)(c1ccc(Br)c2nsnc12)N1CCOCC1 | 40 | . | . | . | .
COc1ccc(N2CCc3c(C)nc4c(OC)cccc4c32)cc1 | 70 | . | . | . | .
CCC1(C)OC(=O)N2CCc3c(C)[nH]c4c(C)ccc(c34)C21C (stereo not given) | . | / | . | . | 18
O=C(Nc1cc(-c2nc3ncccc3o2)ccc1Cl)c1cccs1 | 67 | . | . | . | .
CC(C)(C)NC(=O)COC(=O)CNC(=O)c1cc(Cl)cc([N+](=O)[O-])c1 | . | . | . | . | .
O=C(c1cccc(F)c1)N1CCN(C2CCCCC2)CC1 | . | . | . | . | .
CCn1c(SCc2nc3scc(-c4ccccc4)c3c(=O)[nH]2)nnc1-c1cccs1 | 56 | . | . | . | .
C=CCCC(=O)N1C[C@H]2CCN(C)[C@H]2C[C@H]1c1ccccc1Br | / | . | / | / | /
COc1ccc(CCN=c2c([N+](=O)[O-])nn(-c3cccc(C)c3)n2O)cc1OC | 75 | . | . | . | .
COc1ccc(C(CC(=O)NCc2ccccc2)C(C)C)cc1 (stereo not given) | . | . | . | . | .
CN(C(=O)CSc1nc2ccccc2c(=O)n1-c1ccccc1Cl)C1CCS(=O)(=O)C1 (stereo not given) | . | . | . | . | /
CC(C)COc1ccc(-c2nn(-c3ccccc3)cc2C(=O)Nc2nccs2)cc1 | . | . | . | 38.9 | .
CC(NC(=O)c1ccc([N+](=O)[O-])cc1[N+](=O)[O-])c1ccc(-c2ccccc2)cc1 (stereo not given) | . | . | . | . | .
O=C(NCc1ccc(Cl)cc1)C1CCN(S(=O)(=O)c2cccnc2)CC1 | . | . | . | . | .
O=S(=O)(c1ccc(Oc2ccc(S(=O)(=O)N(CCO)CCO)cc2)cc1)N(CCO)CCO | . | . | . | . | .
Cc1cc(N)n2ncc(-c3cccc(Br)c3)c2n1 | 43 | . | . | . | .
O=C(O)c1cccc2c1C(=O)c1ccccc1-2 | . | . | . | . | .
O=C(NN1c2ccccc2CCc2ccccc21)c1ccccc1Br | 66 | . | . | . | .
O=C1C2CCCCN2C(=O)N1CCN1CCN(c2ccc([N+](=O)[O-])cc2)CC1 (stereo not given) | . | . | . | . | .
SMILES | OX1R antag-1 | GalR3 antag | OX1R antag-2 | CHO parental Ca | GPR7 antag
O=[N+]([O-])c1cc(Cl)cc(/C=N/NC(=S)Nc2ccc(S(=O)(=O)N3CCOCC3)cc2)c1O | 74.9 | . | . | . | .
CN(CCOc1ccccc1)CC(=O)Nc1cc([N+](=O)[O-])ccc1Cl | 62 | . | . | . | .
CC(C)CNC(=S)N1CCC(c2nc(-c3ccc(F)cc3)no2)CC1 | . | . | . | 48 | .
O=c1c2ccccc2n(CC(O)CN2CCCCC2)c2ccccc12 (stereo not given) | . | . | . | . | .
C[N+]1(CC(=O)NNc2c3ccccc3nc3ccccc23)CCOCC1 | 44.2 | . | . | . | .
Cn1c(=O)c2c(nc(NCCCN3CCOCC3)n2Cc2ccc(Cl)c(Cl)c2)n(C)c1=O | / | . | / | / | .
Cc1cc(C)c(CN2CCN(C(=O)CC[C@H]3O[C@@H](n4ccc(=O)[nH]c4=O)[C@H](O)[C@@H]3O)CC2)c(C)c1 | / | . | / | / | /
CCOC(=O)c1c(NC(=O)C2CCCN2S(=O)(=O)c2cccc3nsnc23)sc(C)c1C (stereo not given) | / | . | / | / | /
O=C(N/N=C/c1ccc(Cl)c([N+](=O)[O-])c1)C1CC1 | 59 | . | . | . | .
CC(C)c1ccc(C(=O)NC(=S)NCc2cccnc2)cc1 | . | . | . | . | .
COC(=O)c1nc2nc(C)cc(C(F)(F)F)n2n1 | . | . | . | . | .
